Data reported in PubChem BioAssay.
Records with an inconclusive call do not appear.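 The calls were made as follows, unless noted: active = viability at or below 27.92% in each of two runs, the all-compound median minus 4 SD; inconclusive = no clear call, values can overlap the other calls; inactive = the rest.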

Assays:
[1] = OD615 S. cerevisiae growth inhibition, permissive medium, pilot counter-assay, permissive growth control for S. cerevisiae lifespan shortening project (AID 705;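 active = growth inhibition above 25% in both replicates, a cutoff set 3 SD above the mean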); settings: OD615, 24 h, at 10 µM, active compounds read high
How it was run: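 Material: engineered DeaD yeast; Compound: one dose 10 µM, DMSO 0.25% final; Detection: absorbance (optical density) at 615 nm; Buffer or medium: permissive raffinose/galactose medium; Timing: 24 h exposure, 30 °C.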

[2] = Restrictive medium S. cerevisiae growth inhibition, OD615, pilot screen of yeast lifespan reduction project, restrictive growth control (AID 706;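 active = growth inhibition above a set limit, 3 SD over mean compound inhibition, in both replicates, cut at about 43% in these data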;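 also: modified DeaD lifespan yeast strain shifted to restrictive glucose medium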); settings: OD615, 48 h, at 10 µM, active compounds read high
How it was run: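 Buffer or medium: restrictive glucose medium (CSMM-D); test system: modified S. cerevisiae; doses: single dose of 10 µM compound final, 0.25% DMSO; schedule: 48 h compound exposure at 30 °C; detection: absorbance (optical density) measured at 615 nm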

[3] = viability gain of MRP-1-high H69AR cells under doxorubicin, pilot screen, MRP-1 activator project, CellTiter-Glo, duplicate (AID 807;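 active = viability increase at or above a cutoff of the median across tested compounds plus 3 SD, cut at about 8.5% in these data, passing the limit was not always enough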;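 also: compound pretreatment 18-22 h then 72 h combined with doxorubicin; 0% = doxorubicin alone and 100% = vehicle without doxorubicin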); settings: H69AR viability with doxorubicin, CellTiter-Glo luminescence; at 10 µM; active compounds read high
[4] = growth suppression of beta-catenin knockout HCT116, pilot screen, human colon tumor cells (AID 823;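 active = cell viability at or below a set limit in both duplicate runs, the limit being the all-compound median minus 4 SD, cut at about 23% in these data, passing the limit was not always enough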;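 also: 0% = wells killed by 20 µM Hyamine and 100% = untreated DMSO cell wells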); settings: CellTiter-Glo, 60 h, at 10 µM, active compounds read low
[5] = growth suppression of PTEN-deleted HCT116, pilot screen, cell-based, HCT116 clonal line, CellTiter-Glo (AID 824); settings: 60 h, at 10 µM, active compounds read low;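 also: 0% = 20 µM Hyamine control and 100% = vehicle cell control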
[6] = inhibitors of the yeast RAM network, pilot screen, dse1pr::URA3 reporter, 5-FOA selection (AID 869;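 active = inhibition over a set limit, the all-compound mean plus 3 SD, in both replicate runs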;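 also: 0% = DMSO wells with no growth and 100% = 10 µM 1-NA-PP1 with full growth; RAM network block rescues cells from 5-FOA so hits raise OD615 growth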); settings: S. cerevisiae dse1pr::URA3 5-FOA growth, OD615, 2 d; at 10 µM; active compounds read high; strain carries analog-sensitive mutant Cbk1 kinase
[7] = RAM signaling pathway blockade in yeast – S. cerevisiae, Pdr1DBD-CYC8 efflux-inhibited sensitized strain, primary screen (AID 1298;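 active = RAM network inhibition above 8.4% in each of two replicates, 3 SD over the compound average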;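 also: 0% = DMSO untreated cells without growth and 100% = 10 µM 1-NA-PP1 full growth; higher means more yeast growth rescued from 5-FOA killing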); settings: S. cerevisiae cbk1-as DSE1-URA3 strain, 5-FOA growth OD615, 2 d; at 50 µM; active compounds read high

CN(C)S(=O)(=O)Nc1ccc2c(c1)Cc1ccccc1-2
inactive: growth inhibition [1] -17.4% | growth inhibition [2] -9.69% | viability increase [3] -2.09% | viability [4] 92.3% | viability [5] 88.5% | inhibition [6] 1% | RAM network inhibition [7] 4.68%

O=C(NC1=NCCS1)c1csc2ccccc12
inactive: growth inhibition [1] -9.29% | growth inhibition [2] 27.3% | viability increase [3] -3.86% | viability [4] 74% | viability [5] 79% | inhibition [6] 1.16% | RAM network inhibition [7] 1.26%

CC1=C(NCCc2ccccc2)CCC1=O
inactive: growth inhibition [1] 1.6% | growth inhibition [2] -14.4% | viability increase [3] -2.97% | viability [4] 92% | viability [5] 86.2% | inhibition [6] 1.74% | RAM network inhibition [7] 2.7%

CCOC(=O)C1CCCCN1Cc1cc(Cl)ccc1O (configuration not stated)
inactive: growth inhibition [1] -3.16% | growth inhibition [2] -13.2% | viability increase [3] 0.31% | viability [4] 87% | viability [5] 81% | inhibition [6] 0.74% | RAM network inhibition [7] 3.98%

CCOC(=O)N1CCN(C(=O)c2ccccc2Oc2ccccc2)CC1
inactive: growth inhibition [1] -5.57% | growth inhibition [2] 0.11% | viability increase [3] -1.94% | viability [4] 91% | viability [5] 93.3% | inhibition [6] -0.56% | RAM network inhibition [7] 0.52%

COc1ccc(C(=O)N2CCN(S(=O)(=O)c3ccc(C)cc3C)CC2)cc1OC
inactive: growth inhibition [1] -11.3% | growth inhibition [2] -13.3% | viability increase [3] 0.12% | viability [4] 93.2% | viability [5] 90.3% | inhibition [6] 1.12% | RAM network inhibition [7] 2.18%

O=S(=O)(c1ccc(-c2cn3ccccc3n2)cc1)N1CCOCC1
inactive: growth inhibition [1] 1.49% | growth inhibition [2] -12.4% | viability increase [3] -3.55% | viability [4] 86.7% | viability [5] 97.3% | inhibition [6] 1.14% | RAM network inhibition [7] 3.9%

Cc1nc2ccc(S(=O)(=O)NC(C(=O)NC3CCCC3)C(C)C)cc2s1 (configuration not stated)
inactive: growth inhibition [1] -5.81% | growth inhibition [2] -1.42% | viability increase [3] -0.4% | viability [4] 102% | viability [5] 101% | inhibition [6] 1.04% | RAM network inhibition [7] 1.87%

CCC1Oc2ccc(C)cc2N(CC(=O)NCCc2ccc(OC)c(OC)c2)C1=O (configuration not stated)
inactive: growth inhibition [1] -6.91% | growth inhibition [2] 3.82% | viability increase [3] -0.77% | viability [4] 95.2% | viability [5] 92.4% | inhibition [6] 1.23% | RAM network inhibition [7] -0.46%

Cc1ccccc1OCC(=O)Nc1ccccc1N1CCOCC1
inactive: growth inhibition [1] -1.63% | growth inhibition [2] 6.71% | viability increase [3] -5.31% | viability [4] 91.7% | viability [5] 84.7% | inhibition [6] 1.22% | RAM network inhibition [7] 6.55%

CC(C)OC(=O)c1nnc(Cc2ccc(F)cc2)o1
inactive: growth inhibition [1] 4.28% | growth inhibition [2] 8.2% | viability increase [3] 2.12% | viability [4] 113% | viability [5] 107% | inhibition [6] 0.82% | RAM network inhibition [7] 7.85%

Cc1ccc(NC(=O)CN(c2cc(C)cc(C)c2)S(=O)(=O)c2c(C)noc2C)nc1
inactive: growth inhibition [1] -8.61% | growth inhibition [2] -7.12% | viability increase [3] -3.03% | viability [4] 69.4% | viability [5] 70.6% | inhibition [6] 0.895% | RAM network inhibition [7] 7.84%

O=C1c2ccccc2C(O)N1c1ccc(Cl)cc1 (configuration not stated)
inactive: growth inhibition [1] -8.19% | growth inhibition [2] -7.83% | viability increase [3] -0.07% | viability [4] 93.4% | viability [5] 95.5% | inhibition [6] 0.58% | RAM network inhibition [7] 1.49%

COc1ccc(C(C)(C)C)cc1NC(=O)COC(=O)c1cnc(C)cn1
inactive: growth inhibition [1] -4.5% | growth inhibition [2] -5.05% | viability increase [3] -2.09% | viability [4] 97.3% | viability [5] 94.3% | inhibition [6] 0.395% | RAM network inhibition [7] 4.9%

C=CCn1c(-c2ccco2)n[nH]c1=S
inactive: growth inhibition [1] 2.98% | growth inhibition [2] -4.35% | viability increase [3] -1.3% | viability [4] 110% | viability [5] 97.6% | inhibition [6] 1.58% | RAM network inhibition [7] 2.89%

CCOC(=O)Cn1c(=O)oc2cc(S(=O)(=O)Nc3c(C)cc(C)cc3C)ccc21
inactive: growth inhibition [1] -11.4% | growth inhibition [2] -14.1% | viability increase [3] -2.56% | viability [4] 94.5% | viability [5] 95.3% | inhibition [6] 0.86% | RAM network inhibition [7] 4.9%

C=CCn1cc(C(=O)NCc2cccnc2)c(=O)c2cc(S(=O)(=O)N(CC)CC)ccc21
inactive: growth inhibition [1] -7.53% | growth inhibition [2] -8.9% | viability increase [3] -3.95% | viability [4] 103% | viability [5] 97% | inhibition [6] 1.33% | RAM network inhibition [7] 0.51%

O=S(=O)(NCc1cccnc1)c1ccc(Cl)c(Cl)c1
inactive: growth inhibition [1] -0.945% | growth inhibition [2] -19.6% | viability increase [3] -0.3% | viability [4] 98.9% | viability [5] 93.8% | inhibition [6] 0.75% | RAM network inhibition [7] 4.18%

CCOc1ccc(N2C(=O)CC(Sc3nc(C)cc(C)n3)C2=O)cc1 (configuration not stated)
inactive: growth inhibition [1] -3.95% | growth inhibition [2] 1.55% | viability increase [3] -1.4% | viability [4] 108% | viability [5] 98.9% | inhibition [6] 0.24% | RAM network inhibition [7] 3.27%

O=C(Nc1ccc2c(c1)OCO2)C1CCCN1C(=O)OCc1ccccc1 (configuration not stated)
inactive: growth inhibition [1] -17.8% | growth inhibition [2] -4.2% | viability increase [3] -1.45% | viability [4] 94.4% | viability [5] 93.6% | inhibition [6] 1.32% | RAM network inhibition [7] 4.12%

CC(=NCCN1CCOCC1)C1=C(O)c2ccccc2C1=O
inactive: growth inhibition [1] -5.16% | growth inhibition [2] -12.6% | viability increase [3] -1.7% | viability [4] 103% | viability [5] 100% | inhibition [6] 1.3% | RAM network inhibition [7] -0.73%

O=C(NCc1ccccn1)c1cc2ccccn2n1
inactive: growth inhibition [1] -2.5% | growth inhibition [2] 0.82% | viability increase [3] -0.01% | viability [4] 104% | viability [5] 102% | inhibition [6] 0.245% | RAM network inhibition [7] 3.25%

N#Cc1c2n(c3c(-c4ccccc4)ncnc13)CCC2
inactive: growth inhibition [1] -12.9% | growth inhibition [2] -11.2% | viability increase [3] -2.25% | viability [4] 104% | viability [5] 98.7% | inhibition [6] 2.73% | RAM network inhibition [7] 3.93%

CC(=O)c1ccc(NC(=O)CSc2nc3nc(C)cc(C)n3n2)cc1
inactive: growth inhibition [1] -20.6% | growth inhibition [2] -8.37% | viability increase [3] -1.88% | viability [4] 101% | viability [5] 93.9% | inhibition [6] 2.34% | RAM network inhibition [7] 2.78%

CC(=O)N1CCc2cc(C(=O)CN3CCN(C(=O)c4ccco4)CC3)ccc21
inactive: growth inhibition [1] 4.58% | growth inhibition [2] 3.74% | viability increase [3] -2.02% | viability [4] 105% | viability [5] 93.3% | inhibition [6] 3.93% | RAM network inhibition [7] 2.07%

COCCn1c(SCC(=O)Nc2cc(Cl)ccc2OC)nc2c(c1=O)SC(C)C2 (configuration not stated)
inactive: growth inhibition [1] 1.23% | growth inhibition [2] 0.95% | viability increase [3] -6.28% | viability [4] 83.3% | viability [5] 78% | inhibition [6] 2.55% | RAM network inhibition [7] -0.36%

CCN(CC)c1ccc(NS(=O)(=O)c2ccc3c(c2)oc(=O)n3C)c(C)c1
inactive: growth inhibition [1] -8.04% | growth inhibition [2] -10.8% | viability increase [3] -2.73% | viability [4] 83.2% | viability [5] 72.6% | inhibition [6] 1.33% | RAM network inhibition [7] -0.57%

C#CCn1c(=NC(=O)CN2C(=O)CCC2=O)sc2cccc(C)c21
inactive: growth inhibition [1] -15.5% | growth inhibition [2] -1.5% | viability increase [3] -3.32% | viability [4] 93.3% | viability [5] 88.8% | inhibition [6] 1.89% | RAM network inhibition [7] 2.03%

CSc1nnc(-c2ccco2)n1-c1ccccc1
inactive: growth inhibition [1] -6.73% | growth inhibition [2] 6.08% | viability increase [3] -0.4% | viability [4] 94.6% | viability [5] 90% | inhibition [6] 2.92% | RAM network inhibition [7] 5.77%

CCOc1ccccc1Nc1nnc(C)c(=O)[nH]1
inactive: growth inhibition [1] -5.5% | growth inhibition [2] 5.76% | viability increase [3] -0.35% | viability [4] 105% | viability [5] 99.3% | inhibition [6] 0.56% | RAM network inhibition [7] 3.65%

CCc1nnc(NC(=O)CSc2nc3c(c(=O)n2CC)SC(C)C3)s1 (configuration not stated)
inactive: growth inhibition [1] 3.12% | growth inhibition [2] -4.29% | viability increase [3] -0.18% | viability [4] 99.2% | viability [5] 93.1% | inhibition [6] 3.99% | RAM network inhibition [7] 6.11%

CN1CCN(S(=O)(=O)c2ccc3c4c(cccc24)C(=O)N3)CC1
inactive: growth inhibition [1] -11.8% | growth inhibition [2] -4.42% | viability increase [3] -2% | viability [4] 110% | viability [5] 96.4% | inhibition [6] 1.18% | RAM network inhibition [7] 1.28%

O=C(CSc1nnc(-c2ccccn2)n1Cc1ccco1)c1ccc(Cl)cc1
inactive: growth inhibition [1] 1.63% | growth inhibition [2] 23.2% | viability increase [3] -2.56% | viability [4] 85.8% | viability [5] 82% | inhibition [6] 2.6% | RAM network inhibition [7] 4.4%

COc1cccc(NC(=O)c2nnn(CCc3ccccc3)c2N)c1
inactive: growth inhibition [1] -1.48% | growth inhibition [2] 0.3% | viability increase [3] -6.11% | viability [4] 65.9% | viability [5] 50.7% | inhibition [6] 2.52% | RAM network inhibition [7] 0.72%

COc1cc(C(c2sc3nc(C)nn3c2O)N2CCc3ccccc3C2)cc(OC)c1OC (configuration not stated)
inactive: growth inhibition [1] 3.55% | growth inhibition [2] -1.53% | viability increase [3] -1.3% | viability [4] 110% | viability [5] 96.1% | inhibition [6] 1.23% | RAM network inhibition [7] 2.85%

CCC(=O)Nc1c2c(nn1-c1ccc(OC)cc1)CS(=O)C2 (configuration not stated)
inactive: growth inhibition [1] -6.53% | growth inhibition [2] 5.54% | viability increase [3] 0.56% | viability [4] 102% | viability [5] 94.1% | inhibition [6] 1.37% | RAM network inhibition [7] 2.55%
